In ChEMBL document CHEMBL1129560, “Nucleoside conjugates. 15. Synthesis and biological activity of anti-HIV nucleoside conjugates of ether and thioether phospholipids” (J Med Chem, 1996):
pEC50, pIC50: −log10 of the molar value.

Columns and labels:
[1] = Time taken to decrease plasma concentration to half of its initial concentration after ip administration; assay type: ADME, organism-based
Outline: (§1)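 Female NIH-Swiss mice (25–30 g) received one dose of micellar conjugate ip at 394 mg/kg (equivalent to 100 mg/kg parent nucleoside), or the parent at 100 mg/kg ip. An iv arm gave 205 mg/kg conjugate or 50 mg/kg parent. Three mice were taken per time point up to 24 h. Serum nucleoside was measured by HPLC-UV at 260 nm. Analysis was noncompartmental, with t1/2 = 0.693/λz.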

CCRF-CEM [2] = experiment: Ability to reduce viable cell number on HIV-1-infected CEM cells in vitro; conditions: Homo sapiens
CCRF-CEM [3] = experiment: Effective concentration against HIV-1-infected CEM cells in mice administered intraperitoneally; assay type: functional, cell-based; conditions: Homo sapiens, in the assay text read “in vitro” for “in mice administered intraperitoneally”
Outline: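 Conjugates were given as micellar suspensions made by sonication, in HIV-1-infected CEM cells. EC50 is the concentration protecting infected cells by 50%. IC50 is the concentration reducing viable cell number by 50%.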

[4] = Pharmacokinetic parameter AUC in mice following a single dose intraperitoneal administration of the compound; conditions: mouse, in vivo, ip
[5] = Time taken to decrease plasma concentration to half of its initial concentration after intraperitoneal administration; assay type: ADME, organism-based; conditions: ip; outline: as §1
[6] = Time taken to decrease plasma concentration to half of its initial concentration after iv administration; assay type: ADME, organism-based

SMILES	half-life [1]	pIC50 (CCRF-CEM [2])	pEC50 (CCRF-CEM [3])	AUC [4]	half-life [5]	half-life [6]
Cc1cn([C@H]2C[C@H](N=[N+]=[N-])[C@@H](CO)O2)c(=O)[nH]c1=O [ZIDOVUDINE]	0.28 h	3.72	6.73	175000 ng·h/mL	–	–
[N-]=[N+]=N[C@H]1C[C@H](n2ccc(=O)[nH]c2=O)O[C@@H]1CO [NAVURIDINE]	–	–	–	42300 ng·h/mL	–	0.89 h
CCCCCCCCCCCCCCCCCCSCC(COP(=O)(O)OP(=O)(O)OC[C@@H]1CC[C@H](n2ccc(N)nc2=O)O1)OC(=O)CCCCCCCCCCCCCCC (some centres not stated)	–	2.55	3.89	–	–	–

More lines, now with the values ahead:

half-life [1]	pIC50 (CCRF-CEM [2])	pEC50 (CCRF-CEM [3])	AUC [4]	half-life [5]	half-life [6]	SMILES
–	1.85	4.24	–	–	–	CCCCCCCCCCCCCCCC(=O)OC(COCCCCCCCCCCCCCC)COP(=O)(O)OP(=O)(O)OC[C@H]1O[C@@H](n2cc(C)c(=O)[nH]c2=O)C[C@@H]1N=[N+]=[N-] (some centres not stated)
–	3.92	> 6.24	25800 ng·h/mL	5.69 h	–	CCCCCCCCCCCCCCCCCCSCC(COP(=O)([O-])OP(=O)([O-])OC[C@H]1O[C@@H](n2cc(C)c(=O)[nH]c2=O)C[C@@H]1N=[N+]=[N-])OC(=O)CCCCCCCCCCCCCCC.[Na+].[Na+] (some centres not stated)
–	3.42	4.77	–	–	6.5 h	CCCCCCCCCCCCCCCCCCSCC(COP(=O)([O-])OP(=O)([O-])OC[C@H]1O[C@@H](n2ccc(=O)[nH]c2=O)C[C@@H]1N=[N+]=[N-])OC(=O)CCCCCCCCCCCCCCC.[Na+].[Na+] (some centres not stated)
